Data taken from ChEMBL document CHEMBL2406952, “Identification of vitamin d3-based hedgehog pathway inhibitors that incorporate an aromatic a-ring isostere” (ACS Med Chem Lett, 2013).
The source made the active and inactive calls. No cut-off for these calls is given here.

Assays:
[1] = biological target: T1, Vitamin D3 receptor (Mus musculus) (UniProt P48281); experiment: Activation of VDR in mouse C3H10T1/2 cells assessed as upregulation of Cyp24A1 mRNA expression at 5 uM after 24 hrs by RT-PCR analysis relative to DMSO-treated control; type: cell-based; settings: C3H 10T1/2
T1 sequence (whole entry): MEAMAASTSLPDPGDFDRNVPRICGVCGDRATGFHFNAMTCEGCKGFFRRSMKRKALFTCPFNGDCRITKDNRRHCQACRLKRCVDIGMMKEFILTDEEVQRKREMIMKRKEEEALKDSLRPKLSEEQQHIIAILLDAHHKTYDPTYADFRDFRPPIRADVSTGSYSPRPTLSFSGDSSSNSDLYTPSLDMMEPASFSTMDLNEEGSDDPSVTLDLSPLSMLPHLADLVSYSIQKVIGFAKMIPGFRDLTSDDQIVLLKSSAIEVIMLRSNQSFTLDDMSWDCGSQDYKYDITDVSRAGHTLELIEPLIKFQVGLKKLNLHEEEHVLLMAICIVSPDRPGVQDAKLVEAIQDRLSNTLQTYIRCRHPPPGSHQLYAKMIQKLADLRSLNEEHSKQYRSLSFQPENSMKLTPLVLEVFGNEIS
In short: (§1)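 Cyp24A1 mRNA normalized to ActinB and expressed relative to DMSO vehicle (set to 1.0). Cells treated for 24 h at 5 μM (some agents at 1 μM).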

[2] = biological target: T2, Vitamin D3 receptor (Homo sapiens) (UniProt P11473); experiment: Binding affinity to human VDR by fluorescence polarization assay
T2 sequence (whole entry): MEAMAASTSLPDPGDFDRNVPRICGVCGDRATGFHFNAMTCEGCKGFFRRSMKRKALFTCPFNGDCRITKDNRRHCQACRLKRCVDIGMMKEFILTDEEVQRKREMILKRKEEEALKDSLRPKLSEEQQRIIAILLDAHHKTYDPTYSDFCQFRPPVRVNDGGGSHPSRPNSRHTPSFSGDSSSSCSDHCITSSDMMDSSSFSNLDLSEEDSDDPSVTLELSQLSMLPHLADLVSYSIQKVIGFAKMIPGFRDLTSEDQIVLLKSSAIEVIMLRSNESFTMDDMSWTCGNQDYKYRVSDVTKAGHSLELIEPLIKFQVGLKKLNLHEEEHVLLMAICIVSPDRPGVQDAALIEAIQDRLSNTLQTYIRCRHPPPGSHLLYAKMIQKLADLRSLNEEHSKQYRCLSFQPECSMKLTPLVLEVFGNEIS
In short: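 Fluorescence polarization competition kit with full-length human VDR and a tight-binding fluorescent VDR ligand, run per manufacturer's instructions. Compounds tested at 50 and 100 μM, with calcitriol as positive control for binding.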

[3] = Inhibition of Hedgehog signaling in mouse C3H10T1/2 cells assessed as downregulation of Gli1 mRNA expression at 5 uM after 24 hrs by RT-PCR analysis relative to 20(S)-hydroxycholesterol and 22(S)-hydroxycholesterol; type: cell-based; settings: C3H 10T1/2
In short: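 Endogenous Gli1 mRNA measured after 24 h at 5 μM and normalized to ActinB with DMSO vehicle set to 1.0. Cells stimulated with 20(S)-hydroxycholesterol plus 22(S)-hydroxycholesterol (5 μM each) define 100% pathway activity, and the analogue effect is given as % of this level.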

[4] = biological target: T2, Vitamin D3 receptor (Homo sapiens); experiment: Activation of VDR in human DaOY cells assessed as upregulation of Cyp24A1 mRNA expression at 2.5 uM after 48 hrs by RT-PCR analysis relative to DMSO-treated control; type: cell-based
In short: (§2)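 Cells exposed to compound for 48 h; Cyp24A1 mRNA expression measured and expressed relative to DMSO vehicle-treated cells, set as 1.0.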

[5] = biological target: T1, Vitamin D3 receptor (Mus musculus); experiment: Activation of VDR in mouse ASZ001 cells assessed as upregulation of Cyp24A1 mRNA expression at 5 uM after 48 hrs by RT-PCR analysis relative to DMSO-treated control; type: cell-based
In short: (§3)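 Cyp24A1 mRNA measured after 48 h exposure to analogue and normalized to ActinB, expressed relative to DMSO vehicle-treated cells (set as 1.0). Single concentrations tested were 2.5, 5 or 10 μM.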

[6] = Inhibition of Hedgehog signaling in human DaOY cells assessed as downregulation of Gli1 mRNA expression after 48 hrs by RT-PCR analysis; type: cell-based
In short: (§4)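 Gli1 mRNA dose-response after 48 h compound incubation, used to derive IC50 (μM). Each value comes from at least two separate experiments, each performed in triplicate.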

[7] = Inhibition of Hedgehog signaling in mouse M210B4 cells assessed as downregulation of Ptch mRNA expression after 24 hrs by RT-PCR analysis; type: cell-based; settings: M210B4, 24 h
In short: (§5)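 Oxysterol-stimulated cells (20(S)- plus 22(S)-hydroxycholesterol, 5 μM each) were treated with compound across a dose range for 24 h. Gli1 and Ptch mRNA were normalized to ActinB, and IC50 values were derived. VD3 was dosed up to 10 μM.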

[8] = Inhibition of Hedgehog signaling in mouse M210B4 cells assessed as downregulation of Gli1 mRNA expression after 24 hrs by RT-PCR analysis; type: cell-based; settings: M210B4, 24 h; in short: as §5
[9] = biological target: T1, Vitamin D3 receptor (Mus musculus); experiment: Activation of VDR in mouse M210B4 cells assessed as upregulation of Cyp24A1 mRNA expression at 1 uM after 24 hrs by RT-PCR analysis relative to DMSO-treated control; type: cell-based
In short: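 M2-10B4 murine bone marrow stromal cells treated for 24 h at 1 μM; Cyp24A1 mRNA normalized to ActinB and expressed relative to DMSO vehicle, set to 1.0.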

[10] = Inhibition of Hedgehog signaling in mouse ASZ001 cells assessed as downregulation of Gli1 mRNA expression after 48 hrs by RT-PCR analysis; type: cell-based; settings: ASZ001, 48 h; in short: as §4
[11] = tested on: Daoy; experiment: Downregulation of Gli1 mRNA expression in human DaOY cells at 2.5 uM relative to DMSO-treated control; type: functional
[12] = biological target: T1, Vitamin D3 receptor (Mus musculus); experiment: Activation of VDR in mouse M210B4 cells assessed as upregulation of Cyp24A1 mRNA expression at 5 uM after 24 hrs by RT-PCR analysis relative to DMSO-treated control; type: cell-based; in short: as §1
[13] = Inhibition of Hedgehog signaling in mouse C3H10T1/2 cells assessed as downregulation of Ptch mRNA expression after 24 hrs by RT-PCR analysis; type: cell-based; settings: for IC50: C3H 10T1/2, 24 h; for inhibition: C3H 10T1/2; in short: as §5
[14] = biological target: T1, Vitamin D3 receptor (Mus musculus); experiment: Activation of VDR in mouse ASZ001 cells assessed as upregulation of Cyp24A1 mRNA expression at 5 to 10 uM after 48 hrs by RT-PCR analysis; type: cell-based; in short: as §2
[15] = Inhibition of Hedgehog signaling in mouse M210B4 cells assessed as downregulation of Gli1 mRNA expression at 10 uM after 24 hrs by RT-PCR analysis relative to 20(S)-hydroxycholesterol and 22(S)-hydroxycholesterol; type: cell-based
In short: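 M2-10B4 murine bone marrow stromal cells, Hh-responsive, treated for 24 h. Gli1 mRNA normalized to ActinB. Positive control 20(S)-hydroxycholesterol:22(S)-hydroxycholesterol (5 μM each) set as 100% pathway signaling. Values given as % of this level.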

[16] = biological target: T1, Vitamin D3 receptor (Mus musculus); experiment: Activation of VDR in mouse ASZ001 cells assessed as upregulation of Cyp24A1 mRNA expression at =< 2.5 uM after 48 hrs by RT-PCR analysis; type: cell-based; in short: as §2
[17] = biological target: T2, Vitamin D3 receptor (Homo sapiens); experiment: Activation of VDR in human DaOY cells assessed as upregulation of Cyp24A1 mRNA expression at 5 uM after 48 hrs by RT-PCR analysis relative to DMSO-treated control; type: cell-based; in short: as §3
[18] = Inhibition of Hedgehog signaling in mouse C3H10T1/2 cells assessed as downregulation of Gli1 mRNA expression after 24 hrs by RT-PCR analysis; type: cell-based; settings: for IC50: C3H 10T1/2, 24 h; for inhibition: C3H 10T1/2; in short: as §5
[19] = biological target: T2, Vitamin D3 receptor (Homo sapiens); experiment: Activation of VDR in human DaOY cells assessed as upregulation of Cyp24A1 mRNA expression at 10 uM after 48 hrs by RT-PCR analysis relative to DMSO-treated control; type: cell-based; in short: as §3
[20] = biological target: T2, Vitamin D3 receptor (Homo sapiens); experiment: Activation of VDR in human HT-29 assessed as upregulation of Cyp24A1 mRNA expression after 6 hrs by Northern blotting analysis
[21] = Inhibition of Hedgehog signaling in mouse ASZ001 cells assessed as downregulation of Gli1 mRNA expression at 10 uM after 48 hrs by RT-PCR analysis relative to control; values are per cent of control

Compound	fold change (FC) [1]	Activity [2] [µM]	Gli1 mRNA level (% of OHC control) [3] [%]	IC50 [6] [nM]	IC50 [10] [nM]	other results
O=C(O)c1cccc(O)c1	1.6	> 100	92.6			
CC1=C2C[C@H]3[C@@H](CC=C4C[C@@H](O)CC[C@@]43C)[C@@H]2CC[C@]12O[C@@H]1C[C@H](C)CN[C@H]1[C@H]2C [CYCLOPAMINE]				160	660	fold change (FC) [4]: 1; fold change (FC) [5]: 0.8; IC50 [7]: 430 nM; IC50 [8]: 800 nM; fold change (FC) [9]: 1.5
O=C(CCCCCCC(=O)Nc1ccccc1)NO [VORINOSTAT]						fold change (FC) [11]: 1.51
C=C1CC[C@H](O)C/C1=C/C=C1\CCC[C@]2(C)[C@@H]([C@H](C)CCCC(C)C)CC[C@@H]12 [CHOLECALCIFEROL]	8340		35.7	> 10000	2100	fold change (FC) [12]: 274; IC50 [13]: 2900 nM; Activity [14]: Active; IC50 [7]: > 10000 nM; IC50 [8]: > 10000 nM; inhibition [15]: 53%; Activity [16]: Active; fold change (FC) [17]: 149; IC50 [18]: 4100 nM
CC(=O)c1cccc(C(=O)O[C@H]2CCC[C@]3(C)[C@@H]([C@H](C)CCCC(C)C)CC[C@@H]23)c1	1.6	> 100	77.5			
CC(C)CCC[C@@H](C)[C@H]1CC[C@H]2[C@@H](OC(=O)c3cccc(OCc4ccccc4)c3)CCC[C@]12C	1	> 100	116			
COc1cccc(C(=O)O[C@H]2CCC[C@]3(C)[C@@H]([C@H](C)CCCC(C)C)CC[C@@H]23)c1	1.3	> 100	104			
CS(=O)(=O)c1ccc(C(=O)Nc2ccc(Cl)c(-c3ccccn3)c2)c(Cl)c1 [VISMODEGIB]				86	40	IC50 [7]: 140 nM; IC50 [8]: 200 nM
CC(C)CCC[C@@H](C)[C@H]1CC[C@H]2[C@@H](OC(=O)c3ccccc3)CCC[C@]12C	1.2	> 100	105	> 10000	> 10000	fold change (FC) [5]: 1.1; fold change (FC) [19]: 0.6
CC(C)CCC[C@@H](C)[C@H]1CC[C@H]2[C@@H](OC(=O)c3cccc(N)c3)CCC[C@]12C	24.3	> 100	2.4	9200	7100	inhibition [13]: Dose-dependent effect; IC50 [13]: 4500 nM; fold change (FC) [5]: 2.5; fold change (FC) [17]: 0.5; inhibition [18]: Dose-dependent effect; IC50 [18]: 2800 nM
CC(C)CCC[C@@H](C)[C@H]1CC[C@H]2[C@@H](OC(=O)c3cccc(Cl)c3)CCC[C@]12C	1.2	> 100	107			
CC(C)CCC[C@@H](C)[C@H]1CC[C@H]2[C@@H](OC(=O)c3cccc(C(=O)O)c3)CCC[C@]12C	6.7	> 100	40			
CC(C)CCC[C@@H](C)[C@H]1CC[C@H]2[C@@H](OC(=O)c3cccc(O)c3)CCC[C@]12C	22.2	> 100	1.9	3700	5200	fold change (FC) [12]: 1.2; Activity [20]: inactive; inhibition [13]: Dose-dependent effect; IC50 [13]: 1100 nM; fold change (FC) [5]: 1.9; IC50 [7]: 1700 nM; IC50 [8]: 1100 nM; fold change (FC) [17]: 0.4; inhibition [18]: Dose-dependent effect; IC50 [18]: 740 nM
Cc1ccc(NC(=O)c2ccc(CN3CCN(C)CC3)cc2)cc1Nc1nccc(-c2cccnc2)n1 [IMATINIB]						fold change (FC) [11]: 0.98
CC(C)CCC[C@@H](C)[C@H]1CC[C@H]2[C@@H](O)CCC[C@]12C	3.6		46.4	> 10000	> 10000	IC50 [13]: 2800 nM; fold change (FC) [5]: 2.4; level, % of control [21]: 65%; fold change (FC) [17]: 0.8; IC50 [18]: 3100 nM
CNc1cccc(C(=O)O[C@H]2CCC[C@]3(C)[C@@H]([C@H](C)CCCC(C)C)CC[C@@H]23)c1	1.6	> 100	97.8			
COC[C@H]1OC(=O)c2coc3c2[C@@]1(C)C1=C(C3=O)[C@@H]2CCC(=O)[C@@]2(C)C[C@H]1OC(C)=O [WORTMANNIN]						fold change (FC) [11]: 0.92
